Assay results from paper PMC12418302 (Journal of Natural Products, 2025).

Columns and labels:
[1] = system: zebrafish; conditions: in vivo; cited from earlier work
[2] = biological target: α-chymotrypsin (Bos taurus, UniProt P00766); assay: Chymotrypsin inhibition assay; assay type: biochemical
Outline: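 α-Chymotrypsin, added as a 10 U/mL solution in kit assay buffer, was preincubated with test compound from a DMSO dilution series (10 μM to 1 nM) for 15 min at room temperature. A reference micropeptin served as positive control. A working reagent of 1% substrate in assay buffer was added, and fluorescence (ex/em 485/530 nm) was read every 30 s for 30 min. IC50 was calculated from the data.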

[3] = biological target: T1, human neutrophil elastase (Homo sapiens, UniProt P08246); assay: Neutrophil elastase inhibition assay; assay type: biochemical; conditions: dilution series 10 μM to 1 nM; general statement covering both protease assays
T1 sequence (P08246 30-267): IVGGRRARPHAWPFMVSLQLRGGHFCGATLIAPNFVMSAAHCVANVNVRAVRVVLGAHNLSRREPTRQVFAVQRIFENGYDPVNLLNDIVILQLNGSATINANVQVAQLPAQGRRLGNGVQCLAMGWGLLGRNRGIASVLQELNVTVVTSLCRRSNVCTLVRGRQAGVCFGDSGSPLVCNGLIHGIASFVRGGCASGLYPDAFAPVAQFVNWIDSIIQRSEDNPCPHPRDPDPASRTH

[4] = system: chymotrypsin; conditions: read-out: IC50, chymotrypsin inhibition; literature value; cited from earlier work

CCCCCC(=O)N[C@@H](CC(=O)O)C(=O)N[C@H]1C(=O)N[C@@H](CCCN=C(N)N)C(=O)NC2CCC(O)N(C2=O)[C@@H]([C@H](C)CC)C(=O)N(C)[C@@H](Cc2ccc(O)cc2)C(=O)N[C@@H]([C@@H](C)CC)C(=O)O[C@@H]1C (some centres unmarked) [micropeptin K139]
share of the overall mortality attributed to the compound [1]: 52%

Micropeptin 996 (D-Gln) [Compound 4]
chymotrypsin inhibition (in words) ([2]; up to a concentration of 10 μM): not active

Micropeptin 982 (L-Ser) [Compound 2]
chymotrypsin inhibitory activity (in words) ([2]; dilution series 10 μM to 1 nM): no inhibition was observed | inhibitory activity (in words), neutrophil elastase [3]: lacked any inhibitory activity

Microviridin 1777
IC50 [4]: 0.1 µM
